Laboratory results as given in ChEMBL document CHEMBL2331528, “Design and synthesis of bicyclic pyrazinone and pyrimidinone amides as potent TF-FVIIa inhibitors” (Bioorg Med Chem Lett, 2013).

Columns and labels:
Coagulation factor X = Coagulation factor X (Homo sapiens, UniProt P00742); experiment: Inhibition of factor-10a (unknown origin) by chromogenic substrate assay
Outline: (§1)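 Ki from chromogenic substrate assays at 25 °C; n = 2.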

Prothrombin = Prothrombin (Homo sapiens, UniProt P00734); experiment: Inhibition of thrombin (unknown origin) by chromogenic substrate assay; outline: as §1
[1] = target: Coagulation factor VII/tissue factor (Homo sapiens, UniProt P08709); experiment: Inhibition of tissue factor-factor 7a (unknown origin) interaction by chromogenic substrate assay; format: protein-complex assay; outline: as §1
Sequence of Coagulation factor VII/tissue factor (P08709 61-212 limits assumed): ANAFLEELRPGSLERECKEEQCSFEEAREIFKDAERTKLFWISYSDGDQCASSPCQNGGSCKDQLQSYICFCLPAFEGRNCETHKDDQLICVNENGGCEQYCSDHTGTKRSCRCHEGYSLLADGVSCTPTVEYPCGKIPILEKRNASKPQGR
Sequence of Coagulation factor VII/tissue factor (P08709 213-466 limits assumed): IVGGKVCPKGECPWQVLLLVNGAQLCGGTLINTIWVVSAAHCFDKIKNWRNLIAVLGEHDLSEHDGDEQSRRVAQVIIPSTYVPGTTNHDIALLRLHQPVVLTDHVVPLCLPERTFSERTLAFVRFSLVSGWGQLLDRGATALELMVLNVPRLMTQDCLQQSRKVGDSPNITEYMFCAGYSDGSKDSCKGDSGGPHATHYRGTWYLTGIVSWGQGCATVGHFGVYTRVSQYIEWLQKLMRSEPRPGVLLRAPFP
Sequence of Coagulation factor VII/tissue factor (P13726 33-295 partner limits assumed): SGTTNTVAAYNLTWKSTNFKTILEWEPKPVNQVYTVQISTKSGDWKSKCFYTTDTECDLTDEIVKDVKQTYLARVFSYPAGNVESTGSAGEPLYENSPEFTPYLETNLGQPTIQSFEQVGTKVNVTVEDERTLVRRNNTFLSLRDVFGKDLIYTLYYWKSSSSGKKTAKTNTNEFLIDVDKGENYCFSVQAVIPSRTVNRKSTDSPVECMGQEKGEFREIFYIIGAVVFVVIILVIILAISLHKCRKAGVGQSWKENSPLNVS

Plasma [2] = experiment: Anticoagulant activity in factor 7 deficient human plasma assessed as concentration required to prothrombin time; format: functional
Plasma [3] = experiment: Fraction unbound in human plasma; format: ADME, cell-free
Homo sapiens [4] = species: Homo sapiens; experiment: Selectivity ratio of Ki for plasma kallikrein (unknown origin) to Ki for tissue factor-factor 7a (unknown origin) interaction
Homo sapiens [5] = species: Homo sapiens; experiment: Selectivity ratio of Ki for trypsin (unknown origin) to Ki for tissue factor-factor 7a (unknown origin) interaction
Homo sapiens [6] = species: Homo sapiens; experiment: Selectivity ratio of Ki for thrombin (unknown origin) to Ki for tissue factor-factor 7a (unknown origin) interaction
Homo sapiens [7] = species: Homo sapiens; experiment: Selectivity ratio of Ki for factor-11a (unknown origin) to Ki for tissue factor-factor 7a (unknown origin) interaction
Homo sapiens [8] = species: Homo sapiens; experiment: Selectivity ratio of Ki for factor-9a (unknown origin) to Ki for tissue factor-factor 7a (unknown origin) interaction
Homo sapiens [9] = species: Homo sapiens; experiment: Selectivity ratio of Ki for factor-10a (unknown origin) to Ki for tissue factor-factor 7a (unknown origin) interaction

Sequence of Coagulation factor X (P00742 41-179 limits assumed): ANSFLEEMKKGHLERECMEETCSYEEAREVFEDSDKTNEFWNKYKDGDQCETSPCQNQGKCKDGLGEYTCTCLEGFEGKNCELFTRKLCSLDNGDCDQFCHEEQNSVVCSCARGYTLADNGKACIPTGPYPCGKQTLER
Sequence of Coagulation factor X (P00742 235-488 limits assumed): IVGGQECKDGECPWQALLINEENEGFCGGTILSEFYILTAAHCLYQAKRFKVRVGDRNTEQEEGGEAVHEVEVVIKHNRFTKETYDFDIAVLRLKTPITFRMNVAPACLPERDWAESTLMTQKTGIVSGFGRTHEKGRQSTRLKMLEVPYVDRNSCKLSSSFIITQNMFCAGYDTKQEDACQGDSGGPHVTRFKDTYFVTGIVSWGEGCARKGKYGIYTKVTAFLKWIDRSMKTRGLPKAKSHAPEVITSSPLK

SMILES | Ki (Coagulation factor X) | Ki (Prothrombin) | Ki [1] | also measured
CCCNc1cnc2n(c1=O)[C@H](C(=O)NCc1ccc(C(=N)N)cc1)CC2 | > 15000 nM | 150 nM | 186 nM | 
CCC1(CC)C[C@@H](C(=O)NCc2ccc3c(N)noc3c2)n2c1c(Cl)nc(NC1CCC1)c2=O |  |  | 1900 nM | 
CCCNc1cnc2n(c1=O)[C@H](C(=O)NCc1ccc(C(=N)N)cc1)CC2(CCC)CCC | 3600 nM | 1200 nM | 620 nM | 
CC(C)(C)OC(=O)CNc1nc(Cl)c2n(c1=O)[C@H](C(=O)NCc1ccc(C(=N)N)cc1)CC2(C)C |  | 32 nM | 132 nM | 
CCCNc1cnc2n(c1=O)[C@H](C(=O)NCc1ccc(C(=N)N)cc1)CC2(C)C | > 15000 nM | 1800 nM | 290 nM | 
COCC(C)Nc1nc(Cl)c2n(c1=O)[C@H](C(=O)NCc1ccc(C(=N)N)cc1)CC2(C)C (stereo partly specified) |  |  | 130 nM | 
CC1(C)C[C@@H](C(=O)NCc2ccc(C(=N)N)cc2)n2c1c(Cl)nc(NC1(CO)CCCC1)c2=O | > 15000 nM | 380 nM | 70 nM | 
Cc1ccc(CNc2nc(Cl)c3n(c2=O)[C@H](C(=O)NCc2ccc(C(=N)N)cc2)CC3(C)C)o1 |  |  | 190 nM | 
CC(Nc1nc(Cl)c2n(c1=O)[C@H](C(=O)NCc1ccc(C(=N)N)cc1)CC2(C)C)C(C)(C)C (stereo partly specified) |  |  | 84 nM | 
CC(C)CNc1nc(Cl)c2n(c1=O)[C@H](C(=O)NCc1ccc(C(=N)N)cc1)CC2(C)C | > 15000 nM | 220 nM | 43 nM | 
CCCNc1cnc2n(c1=O)[C@H](C(=O)NCc1ccc(C(=N)N)cc1)CC2(CC)CC | 12000 nM | 5200 nM | 75 nM | 
CCC1(CC)C[C@@H](C(=O)NCc2ccc3c(N)nccc3c2)n2c1c(Cl)nc(NC1CCC1)c2=O |  |  | 360 nM | 
CCCNc1cnc2n(c1=O)[C@H](C(=O)NCc1ccc(C(=N)N)cc1)C[C@@]2(C)CC | > 15000 nM | 2100 nM | 150 nM | 
CC(C)(C)Nc1nc(Cl)c2n(c1=O)[C@H](C(=O)NCc1ccc(C(=N)N)cc1)CC2(C)C | 2800 nM | 220 nM | 68 nM | 

Second part, led by results:

Ki (Coagulation factor X) | Ki (Prothrombin) | Ki [1] | SMILES | also measured
> 15000 nM | 220 nM | 76 nM | CC1(C)C[C@@H](C(=O)NCc2ccc(C(=N)N)cc2)n2c1c(Cl)nc(NCC1CCCCC1)c2=O | 
> 15000 nM | > 15000 nM | 72 nM | C[C@@]1(CO)C[C@@H](C(=O)NCc2ccc(C(=N)N)cc2)n2c1c(Cl)nc(NC1CCC1)c2=O | 
 |  | 300 nM | CCC1(CC)C[C@@H](C(=O)NCc2ccc(CN)cc2)n2c1c(Cl)nc(NC1CCC1)c2=O | 
> 15000 nM | 260 nM | 19 nM | CCNc1nc(Cl)c2n(c1=O)[C@H](C(=O)NCc1ccc(C(=N)N)cc1)CC2(C)C | 
> 15000 nM | 160 nM | 60 nM | CC1(C)C[C@@H](C(=O)NCc2ccc(C(=N)N)cc2)n2c1c(Cl)nc(NC1CCCC1)c2=O | 
> 15000 nM | 78 nM | 99 nM | N=C(N)c1ccc(CNC(=O)[C@@H]2CC3(CCCC3)c3c(Cl)nc(NC4CCC4)c(=O)n32)cc1 | 
> 15000 nM | 230 nM | 24 nM | CNc1nc(Cl)c2n(c1=O)[C@H](C(=O)NCc1ccc(C(=N)N)cc1)CC2(C)C | 
1100 nM | > 15000 nM | 2100 nM | CNC(=O)[C@]1(C)C[C@@H](C(=O)NCc2ccc(C(=N)N)cc2)n2c1c(Cl)nc(NC1CCC1)c2=O | 
> 15000 nM | 130 nM | 17 nM | CC(C)Nc1nc(Cl)c2n(c1=O)[C@H](C(=O)NCc1ccc(C(=N)N)cc1)CC2(C)C | 
> 15000 nM | 360 nM | 37 nM | CC1(C)C[C@@H](C(=O)NCc2ccc(C(=N)N)cc2)n2c1c(Cl)nc(NC1CC1)c2=O | 
3700 nM | > 15000 nM | 560 nM | C[C@@]1(C(=O)NCc2ccccc2)C[C@@H](C(=O)NCc2ccc(C(=N)N)cc2)n2c1c(Cl)nc(NC1CCC1)c2=O | 
3300 nM | 210 nM | 7.3 nM | CCC1(CC)C[C@@H](C(=O)NCc2ccc(C(=N)N)cc2)n2c1c(Cl)nc(NC1CCC1)c2=O | Activity (Plasma [2]): 5.6 µM; Cp(f) (Plasma [3]): 6.8%; Ratio Ki (Homo sapiens [4]): < 3; Ratio Ki (Homo sapiens [5]): < 3; Ratio Ki (Homo sapiens [6]): 30; Ratio Ki (Homo sapiens [7]): > 160; Ratio Ki (Homo sapiens [8]): > 160; Ratio Ki (Homo sapiens [9]): > 160
> 15000 nM | 200 nM | 23 nM | CC1(C)C[C@@H](C(=O)NCc2ccc(C(=N)N)cc2)n2c1c(Cl)nc(NC1CCC1)c2=O | 
650 nM | 220 nM | 5.8 nM | C=CC[C@]1(C)C[C@@H](C(=O)NCc2ccc(C(=N)N)cc2)n2c1c(Cl)nc(NC1CCC1)c2=O | 
2200 nM | 110 nM | 21 nM | CCC[C@@]1(C)C[C@@H](C(=O)NCc2ccc(C(=N)N)cc2)n2c1c(Cl)nc(NC1CCC1)c2=O | 
> 15000 nM | 35 nM | 30 nM | N=C(N)c1ccc(CNC(=O)[C@@H]2CCc3c(Cl)nc(NC4CCC4)c(=O)n32)cc1 | 
1000 nM | 36 nM | 23 nM | CCC[C@]1(C)C[C@@H](C(=O)NCc2ccc(C(=N)N)cc2)n2c1c(Cl)nc(NC1CCC1)c2=O | 
550 nM | 170 nM | 28 nM | CCCC1(CCC)C[C@@H](C(=O)NCc2ccc(C(=N)N)cc2)n2c1c(Cl)nc(NC1CCC1)c2=O | 
